Measurements reported in ChEMBL document CHEMBL1126729, “Quinolone antibacterials: synthesis and biological activity of carbon isosteres of the 1-piperazinyl and 3-amino-1-pyrrolidinyl side chains” (J Med Chem, 1993).
≈ marks a conversion by molar mass, not a printed value.

Key:
Type in all cases: functional
[1] = tested on: Mus musculus; assay: Protective dose in vivo was determined in acute, lethal systemic infections in female Charles River CD-1 mice against Escherichia coli Vogel; conditions: read-out: PD50
In short: (§1)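 Female Charles River CD-1 mice with an acute, lethal systemic infection received a single compound dose at the time of challenge. The median protective dose (PD50, mg/kg) was taken as the read-out.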

[2] = tested on: Bacteria; assay: Geometric mean of MIC was determined in vitro against gram-positive strains using standard microtitration techniques
In short: (§2)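 Per-compound geometric means of the microtitration MICs (μg/mL), calculated separately across the Gram-negative strains and the Gram-positive strains. Pseudomonas aeruginosa is excluded from the Gram-negative mean.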

[3] = Geometric mean of MIC was determined in vitro against gram-negative strains using standard microtitration techniques; in short: as §2
[4] = tested on: Mus musculus; assay: Protective dose in vivo was determined in acute, lethal systemic infections in female Charles River CD-1 mice against Streptococcus pyogenes C-203; conditions: read-out: PD50; in short: as §1
[5] = biological target: DNA gyrase (Escherichia coli, UniProt P0AES4+P0AES6); assay: Inhibition of the gyrase mediated cleavage of supercoiled DNA
[6] = tested on: Escherichia coli; assay: Antibacterial activity was tested in vitro against Escherichia coli Vogel using standard microtitration techniques
In short: (§3)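 Broth microtitration MIC testing against a panel of six Gram-negative and five Gram-positive bacterial strains. Values are given as MIC in μg/mL.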

[7] = tested on: Streptococcus pyogenes; assay: (§4) Antibacterial activity was tested in vitro against Streptococcus pyogenes C-203 using standard microtitration techniques
In short: (§5)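 MIC (μg/mL) by standard broth microtitration, as part of a panel of six Gram-negative and five Gram-positive organisms.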

[8] = tested on: Staphylococcus aureus; assay: Antibacterial activity was tested in vitro against Staphylococcus aureus H-288 using standard microtitration techniques; in short: as §3
[9] = tested on: Staphylococcus aureus; assay: (§6) Antibacterial activity was tested in vitro against Staphylococcus aureus UC-76 using standard microtitration techniques; in short: as §5
[10] = tested on: Enterococcus faecalis; assay: Antibacterial activity was tested in vitro against Enterococcus faecalis MGH-2 using standard microtitration techniques; in short: as §3
[11] = tested on: Klebsiella pneumoniae; assay: Antibacterial activity was tested in vitro against Klebsiella pneumoniae MGH-2 using standard microtitration technique; in short: as §3
[12] = tested on: Providencia rettgeri; assay: Antibacterial activity was tested in vitro against M-1771 strain of Providencia rettgeri using standard microtitration techniques; in short: as §3
[13] = tested on: Streptococcus pneumoniae; assay: Antibacterial activity was tested in vitro against Streptococcus pneumoniae SV-1 using standard microtitration techniques; in short: as §3
[14] = tested on: Enterobacter cloacae; assay: Antibacterial activity was tested in vitro against Enterococcus cloacae MA-2646 using standard microtitration techniques; in short: as §3
[15] = tested on: Escherichia coli; assay: Antibacterial activity was tested in vitro against Escherichia coli H-560 using standard microtitration techniques; in short: as §3
[16] = tested on: Pseudomonas aeruginosa; assay: Antibacterial activity was tested in vitro against Pseudomonas aeruginosa UI-18 using standard microtitration techniques; in short: as §3
[17] = tested on: Mus musculus; assay: Protective dose in vivo was determined in acute, lethal systemic infections in female Charles River CD-1 mice against Streptococcus pyogenes C-203; 50/45.; conditions: read-out: PD50
[18] = tested on: Klebsiella pneumoniae; assay: Antibacterial activity was tested in vitro against Klebsiella pneumoniae MGH-2 using standard microtitration techniques; in short: as §5
[19] = tested on: Mus musculus; assay: Protective dose in vivo was determined in acute, lethal systemic infections in female Charles River CD-1 mice against Escherichia coli Vogel; 6/1.1.; conditions: read-out: PD50
[20] = tested on: Streptococcus pyogenes; assay: as §4; in short: as §3; remark: listed apart in the source
[21] = tested on: Staphylococcus aureus; assay: as §6; in short: as §3; remark: listed apart in the source

Row | Compound | ED50 [1] [mg/kg] | MIC [2] [µg/mL] | MIC [3] [µg/mL] | ED50 [4] [mg/kg] | IC50 [5] [µM] | MIC [6] [µg/mL] | MIC [7] [µg/mL] | MIC [8] [µg/mL] | MIC [9] [µg/mL] | MIC [10] [µg/mL] | MIC [12] [µg/mL] | MIC [13] [µg/mL] | MIC [14] [µg/mL] | MIC [15] [µg/mL] | MIC [16] [µg/mL] | MIC [18] [µg/mL] | other results
1 | O=C(O)c1cn(C2CC2)c2nc(N3CCNCC3)c(F)cc2c1=O | 0.7 | 1.2 (≈ 3.61 µM) | 0.05 (≈ 0.15 µM) | 63 | > 75.2 | – | – | – | – | – | – | – | – | – | – | – | –
2 | O=C(O)c1cn(C2CC2)c2cc(C3CCNCC3)c(F)cc2c1=O | 13.8 | 1.8 (≈ 5.45 µM) | 0.3 (≈ 0.908 µM) | – | 11.5 | 0.2 (≈ 0.605 µM) | 0.4 (≈ 1.21 µM) | 6.3 (≈ 19.1 µM) | 0.8 (≈ 2.42 µM) | 3.1 (≈ 9.38 µM) | 0.8 (≈ 2.42 µM) | 3.1 (≈ 9.38 µM) | 0.2 (≈ 0.605 µM) | 0.2 (≈ 0.605 µM) | 1.6 (≈ 4.84 µM) | – | MIC [11]: 0.4 µg/mL (≈ 1.21 µM)
3 | NC1C=C(c2nc3c(cc2F)c(=O)c(C(=O)O)cn3-c2ccc(F)cc2F)CC1 (stereo not given) | – | 0.09 (≈ 0.224 µM) | 0.07 (≈ 0.174 µM) | – | 15.7 | 0.05 (≈ 0.125 µM) | – | 0.1 (≈ 0.249 µM) | 0.025 (≈ 0.0623 µM) | 0.2 (≈ 0.498 µM) | 0.2 (≈ 0.498 µM) | 0.1 (≈ 0.249 µM) | 0.05 (≈ 0.125 µM) | 0.025 (≈ 0.0623 µM) | 1.6 (≈ 3.99 µM) | 0.1 (≈ 0.249 µM) | ED50 [17]: 50 mg/kg; ED50 [19]: 6 mg/kg; MIC [20]: 0.1 µg/mL (≈ 0.249 µM)
4 | O=C(O)c1cn(C2CC2)c2cc(C3=CCNCC3)c(F)cc2c1=O | 1.7 | 0.46 (≈ 1.4 µM) | 0.04 (≈ 0.122 µM) | > 100 | 2.74 | 0.025 (≈ 0.0761 µM) | 0.4 (≈ 1.22 µM) | 0.8 (≈ 2.44 µM) | 0.1 (≈ 0.305 µM) | 0.8 (≈ 2.44 µM) | 0.1 (≈ 0.305 µM) | 0.8 (≈ 2.44 µM) | 0.025 (≈ 0.0761 µM) | 0.013 (≈ 0.0396 µM) | 0.8 (≈ 2.44 µM) | 0.1 (≈ 0.305 µM) | –
5 | NC1C=C(c2nc3c(cc2F)c(=O)c(C(=O)O)cn3C2CC2)CC1 (stereo not given) | 1.2 | 0.35 (≈ 1.06 µM) | 0.07 (≈ 0.213 µM) | 50 | 11.5 | 0.05 (≈ 0.152 µM) | 0.4 (≈ 1.21 µM) | 0.8 (≈ 2.43 µM) | 0.1 (≈ 0.304 µM) | 0.4 (≈ 1.21 µM) | 0.1 (≈ 0.304 µM) | 0.4 (≈ 1.21 µM) | 0.05 (≈ 0.152 µM) | 0.05 (≈ 0.152 µM) | 0.8 (≈ 2.43 µM) | 0.1 (≈ 0.304 µM) | –
6 | NC1CCN(c2nc3c(cc2F)c(=O)c(C(=O)O)cn3-c2ccc(F)cc2F)C1 (stereo not given) [TOSUFLOXACIN] | 0.6 | 0.04 (≈ 0.0989 µM) | 0.03 (≈ 0.0742 µM) | 5.7 | 7.42 | – | – | – | – | – | – | – | – | – | – | – | –
7 | O=C(O)c1cn(C2CC2)c2cc(N3CCNCC3)c(F)cc2c1=O [CIPROFLOXACIN] | 1.2 | 0.6 (≈ 1.81 µM) | 0.05 (≈ 0.151 µM) | > 260 | – | – | – | – | – | – | – | – | – | – | – | – | –
8 | O=C(O)c1cn(-c2ccc(F)cc2F)c2nc(N3CCNCC3)c(F)cc2c1=O | – | 0.2 (≈ 0.495 µM) | 0.4 (≈ 0.989 µM) | 2.4 | – | – | – | – | – | – | – | – | – | – | – | – | –
9 | NC1CCN(c2cc3c(cc2F)c(=O)c(C(=O)O)cn3C2CC2)C1 (stereo not given) | 3.4 | 0.09 (≈ 0.272 µM) | 0.04 (≈ 0.121 µM) | 97 | 7.85 | – | – | – | – | – | – | – | – | – | – | – | –
10 | NC1C=C(c2cc3c(cc2F)c(=O)c(C(=O)O)cn3C2CC2)CC1 (stereo not given) | 5.2 | 0.35 (≈ 1.07 µM) | 0.13 (≈ 0.396 µM) | – | 8.53 | 0.1 (≈ 0.305 µM) | 0.2 (≈ 0.609 µM) | 0.8 (≈ 2.44 µM) | – | 0.8 (≈ 2.44 µM) | 0.2 (≈ 0.609 µM) | 0.4 (≈ 1.22 µM) | 0.1 (≈ 0.305 µM) | 0.1 (≈ 0.305 µM) | 0.8 (≈ 2.44 µM) | 0.2 (≈ 0.609 µM) | MIC [21]: 0.1 µg/mL (≈ 0.305 µM)
11 | NC1CCN(c2nc3c(cc2F)c(=O)c(C(=O)O)cn3C2CC2)C1 (stereo not given) | 2 | 0.1 (≈ 0.301 µM) | 0.02 (≈ 0.0602 µM) | 32 | 9.03 | – | – | – | – | – | – | – | – | – | – | – | –
12 | O=C(O)c1cn(C2CC2)c2nc(C3=CCNCC3)c(F)cc2c1=O | 0.5 | 0.6 (≈ 1.82 µM) | 0.03 (≈ 0.0911 µM) | 42 | 11.5 | 0.013 (≈ 0.0395 µM) | 0.4 (≈ 1.21 µM) | 1.6 (≈ 4.86 µM) | 0.2 (≈ 0.607 µM) | 0.8 (≈ 2.43 µM) | 0.05 (≈ 0.152 µM) | 0.8 (≈ 2.43 µM) | 0.025 (≈ 0.0759 µM) | 0.013 (≈ 0.0395 µM) | 0.2 (≈ 0.607 µM) | 0.05 (≈ 0.152 µM) | –
13 | O=C(O)c1cn(-c2ccc(F)cc2F)c2nc(C3=CCNCC3)c(F)cc2c1=O | – | 0.53 (≈ 1.32 µM) | 0.15 (≈ 0.374 µM) | – | 12.5 | 0.1 (≈ 0.249 µM) | 0.4 (≈ 0.997 µM) | 0.8 (≈ 1.99 µM) | 0.2 (≈ 0.498 µM) | 1.6 (≈ 3.99 µM) | 0.4 (≈ 0.997 µM) | 0.4 (≈ 0.997 µM) | 0.1 (≈ 0.249 µM) | 0.1 (≈ 0.249 µM) | 1.6 (≈ 3.99 µM) | 0.2 (≈ 0.498 µM) | –
